From ChEMBL document CHEMBL4308874, “Discovery and optimization of 3,4,5-trimethoxyphenyl substituted triazolylthioacetamides as potent tubulin polymerization inhibitors” (Bioorg Med Chem Lett, 2019)

Experiments:
MCF7 = test: Cytotoxicity against human MCF7 cells assessed as inhibition of cell growth after 48 hrs by MTT assay; format: functional, cell-based; details: MCF7, 48 h
HeLa [1] = test: Cytotoxicity against human HeLa cells assessed as inhibition of cell growth after 48 hrs by MTT assay; format: functional, cell-based
HCT-116 = test: Cytotoxicity against human HCT116 cells assessed as inhibition of cell growth after 48 hrs by MTT assay; format: functional, cell-based; details: HCT-116, 48 h
HT-29 = test: Cytotoxicity against human HT-29 cells assessed as inhibition of cell growth after 48 hrs by MTT assay; format: functional, cell-based; details: HT-29, 48 h
HEK293 = test: Cytotoxicity against HEK293 cells assessed as inhibition of cell growth after 48 hrs by MTT assay; format: cell-based; details: Homo sapiens, HEK293, 48 h
Tubulin (Homo sapiens) = Tubulin (Homo sapiens) (UniProt P68371+Q9H4B7+P0DPH7+P68366+Q13509+Q71U36+P04350+Q3ZCM7+P07437+P68363+Q9BQE3+Q6PEY2+Q13885+Q9BVA1+Q9BUF5); test: Inhibition of tubulin (unknown origin) polymerization at 10 uM relative to control; format: protein-complex assay
Procedure, shortened: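 Tubulin polymerization inhibition measured with compound at a final concentration of 10 μM, expressed as percent inhibition.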

HeLa [2] = test: Cell cycle arrest in human HeLa cells assessed as accumulation at G2/M phase at 0.25 uM after 48 hrs by propidium iodide staining based flow cytometry (reference value: 12.91%); format: functional
HeLa [3] = test: Cell cycle arrest in human HeLa cells assessed as accumulation at G0/G1 phase at 0.25 uM after 48 hrs by propidium iodide staining based flow cytometry (reference value: 66.77%); format: functional
HeLa [4] = test: Cell cycle arrest in human HeLa cells assessed as accumulation at G2/M phase after 48 hrs by propidium iodide staining based flow cytometry; format: functional
HeLa [5] = test: Cell cycle arrest in human HeLa cells assessed as accumulation at G2/M phase at 0.5 uM after 48 hrs by propidium iodide staining based flow cytometry (reference value: 12.91%); format: functional
HeLa [6] = test: Cell cycle arrest in human HeLa cells assessed as accumulation at G0/G1 phase at 0.5 uM after 48 hrs by propidium iodide staining based flow cytometry (reference value: 66.77%); format: functional
HeLa [7] = test: Cell cycle arrest in human HeLa cells assessed as accumulation at S phase at 0.25 uM after 48 hrs by propidium iodide staining based flow cytometry (reference value: 20.31%); format: functional
HeLa [8] = test: Cell cycle arrest in human HeLa cells assessed as accumulation at S phase at 0.5 uM after 48 hrs by propidium iodide staining based flow cytometry (reference value: 20.31%); format: functional
Tubulin = test: Inhibition of tubulin (unknown origin) polymerization; format: protein-complex assay, Homo sapiens

Row | SMILES | IC50 (MCF7) | IC50 (HeLa [1]) | IC50 (HCT-116) | IC50 (HT-29) | inhibition (Tubulin (Homo sapiens)) | also measured
1 | COc1ccc(NC(=O)CSc2nnc(-c3cc(OC)c(OC)c(OC)c3)[nH]2)cc1O | > 100 µM | > 100 µM | > 100 µM | > 100 µM |  | 
2 | COc1cc(-c2nnc(SCC(=O)Nc3ccc(C)cc3F)n2N)cc(OC)c1OC | > 100 µM | 0.04 µM | > 100 µM | 0.13 µM |  | IC50 (HEK293): 61.1 µM
3 | COc1cc(-c2nnc(SCC(=O)Oc3ccc(C)cc3)n2N)cc(OC)c1OC | > 100 µM | > 100 µM | > 100 µM | > 100 µM |  | 
4 | COc1cc(-c2nnc(SCC(=O)c3ccc(Cl)cc3)n2-n2cccc2)cc(OC)c1OC | > 100 µM | > 100 µM | > 100 µM | > 100 µM |  | 
5 | COc1ccc(NC(=O)CSc2nnc(-c3cc(OC)c(OC)c(OC)c3)n2N)cc1O | > 100 µM | 34.8 µM | > 100 µM | > 100 µM |  | 
6 | CCCc1ccc(NC(=O)CSc2nnc(-c3cc(OC)c(OC)c(OC)c3)n2N)cc1 | 41.2 µM | 18.7 µM | 41.8 µM | 50.8 µM | 19% | 
7 | COc1cc(-c2nnc(SCC(=O)Nc3ccc(C(C)C)cc3)n2N)cc(OC)c1OC | > 100 µM | 13.7 µM | 74.8 µM | > 100 µM |  | 
8 | CCCc1ccc(NC(=O)CSc2nnc(-c3cc(OC)c(OC)c(OC)c3)[nH]2)cc1 | > 100 µM | > 100 µM | > 100 µM | > 100 µM |  | 
9 | COc1cc(-c2nnc(SCC(=O)c3ccc(C)cc3)n2-n2cccc2)cc(OC)c1OC | > 100 µM | > 100 µM | > 100 µM | > 100 µM |  | 
10 | COc1ccc(NC(=O)CSc2nnc(-c3cc(OC)c(OC)c(OC)c3)n2-n2cccc2)cc1OC | > 100 µM | > 100 µM | > 100 µM | > 100 µM |  | 
11 | COc1cc(-c2nnc(SCC(=O)Nc3ccc(C(C)(C)C)cc3)n2N)cc(OC)c1OC | > 100 µM | 49.6 µM | > 100 µM | > 100 µM |  | 
12 | COc1ccc(NC(=O)CSc2nnc(-c3cc(OC)c(OC)c(OC)c3)n2N)cc1 | > 100 µM | 2.96 µM | 61.1 µM | 15.2 µM | 24% | 
13 | CCc1ccc(NC(=O)CSc2nnc(-c3cc(OC)c(OC)c(OC)c3)n2N)cc1 | 25.4 µM | 0.05 µM | 71.4 µM | 0.84 µM | 38% | Activity (HeLa [2]): 27.3%; Activity (HeLa [3]): 47.35%; Activity (HeLa [4]): Dose-dependent effect; Activity (HeLa [5]): 54.77%; Activity (HeLa [6]): 43.23%; Activity (HeLa [7]): 25.35%; IC50 (HEK293): > 100 µM; Activity (HeLa [8]): 2%
14 | COc1ccc(NC(=O)CSc2nnc(-c3cc(OC)c(OC)c(OC)c3)[nH]2)cc1 | > 100 µM | > 100 µM | > 100 µM | > 100 µM |  | 
15 | COc1cc(-c2nnc(SCC(=O)Nc3ccc(N(C)C)cc3)n2N)cc(OC)c1OC | > 100 µM | 23.8 µM | > 100 µM | 43.1 µM |  | 
16 | COc1cc(-c2nnc(SCC(=O)Nc3ccc(C)cc3)n2-n2cccc2)cc(OC)c1OC | > 100 µM | > 100 µM | 26.6 µM | 2.94 µM | 17% | 

Row | SMILES | IC50 (MCF7) | IC50 (HeLa [1]) | IC50 (HCT-116) | IC50 (HT-29) | inhibition (Tubulin (Homo sapiens)) | also measured
17 | COc1cc(-c2nnc(SCC(=O)NC3CCCCC3)n2N)cc(OC)c1OC | 80.6 µM | 59.7 µM | > 100 µM | > 100 µM |  | 
18 | COc1cc(-c2nnc(SCC(=O)Nc3ccc(C)cc3)n2N)cc(OC)c1OC | 26.8 µM | 1.61 µM |  | 0.82 µM | 55% | IC50 (Tubulin): 5.9 µM
19 | COc1cc(-c2nnc(SCC(=O)Nc3ccc(N4CCCCC4)cc3)n2N)cc(OC)c1OC | > 100 µM | 54.9 µM | > 100 µM | 75.3 µM |  | 
20 | COc1cc(-c2nnc(SCC(=O)Nc3cccc(C)c3)n2N)cc(OC)c1OC | 47.1 µM | 2.96 µM | > 100 µM | 4.87 µM | 25% | 
21 | COc1cc(-c2nnc(SCC(=O)Nc3ccc(C)cc3)[nH]2)cc(OC)c1OC | > 100 µM | > 100 µM | > 100 µM | > 100 µM |  | 
22 | COc1cccc(NC(=O)CSc2nnc(-c3cc(OC)c(OC)c(OC)c3)n2N)c1 | 52.6 µM |  |  | 3.15 µM |  | 
23 | COc1ccc(NC(=O)CSc2nnc(-c3cc(OC)c(OC)c(OC)c3)n2-n2cccc2)cc1 | > 100 µM | > 100 µM | > 100 µM | > 100 µM |  | 
24 | COc1ccc(/C=C\c2cc(OC)c(OC)c(OC)c2)cc1O [COMBRETASTATIN A4] |  | 0.007 µM |  | 1.96 µM |  | 
25 | CCc1ccc(NC(=O)CSc2nnc(-c3cc(OC)c(OC)c(OC)c3)[nH]2)cc1 | > 100 µM | 33.9 µM | > 100 µM | > 100 µM | 11% | 
26 | COc1cc(-c2nnc(SCC(=O)N(C)c3ccc(C)cc3)n2N)cc(OC)c1OC | > 100 µM | 21.3 µM | > 100 µM | > 100 µM | 21% | 
27 | COc1ccccc1NC(=O)CSc1nnc(-c2cc(OC)c(OC)c(OC)c2)n1N | > 100 µM | 0.16 µM | 82.9 µM | 0.13 µM | 25% | IC50 (HEK293): > 100 µM
28 | COc1cccc(NC(=O)CSc2nnc(-c3cc(OC)c(OC)c(OC)c3)[nH]2)c1 | > 100 µM | > 100 µM | > 100 µM | > 100 µM |  | 
29 | COc1ccc(NC(=O)CSc2nnc(-c3cc(OC)c(OC)c(OC)c3)n2N)cc1OC | > 100 µM | 54.2 µM | > 100 µM | > 100 µM |  | 
30 | COc1cc(-c2nnc(SCC(=O)Nc3ccc(C)c(C)c3)n2N)cc(OC)c1OC | > 100 µM | 0.88 µM | > 100 µM | 1.21 µM | 18% | 
31 | COc1cc(-c2nnc(SCC(=O)Nc3c(C)cc(C)cc3C)n2N)cc(OC)c1OC | > 100 µM | 82.8 µM | > 100 µM | > 100 µM |  | 
